# Assay outcomes as filed in PubChem BioAssay.
# TRPC4 block = inhibitors of mouse TRPC4 channel; Q9QUQ5; HEK293 TRPC4beta/mu-opioid, DAMGO-evoked Fluo4 calcium flux; active compounds read low; B-score at 10 µM; actives 0.39% (n = 300,000);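 active = B-score over 3 SD under the library average, no early fluorescence shift, positive overall ratio signal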
#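 Material: HEK293 cells with stable TRPC4beta plus mu-opioid receptor expression / Probe or stimulus: DAMGO in two steps, submaximal then maximal / Compound: single concentration per test compound / Technique: kinetic Fluo4 fluorescence imaging of calcium influx / Read-out: per-well B score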
# TRPC6 activator = activators of mouse TRPC6 channel; HEK293-TRPC6 membrane potential dye fluorescence; active compounds read high; B-score at 10 µM; actives 0.13% (n = 310,000); AID 2550;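 active = B-score of the integrated fluorescence ratio above library mean plus 3 SD, and starting fluorescence ratio within library mean plus 5 SD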;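 also: higher score means more depolarization so channel activation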
# Target sequence (Q61143 whole entry, looked up): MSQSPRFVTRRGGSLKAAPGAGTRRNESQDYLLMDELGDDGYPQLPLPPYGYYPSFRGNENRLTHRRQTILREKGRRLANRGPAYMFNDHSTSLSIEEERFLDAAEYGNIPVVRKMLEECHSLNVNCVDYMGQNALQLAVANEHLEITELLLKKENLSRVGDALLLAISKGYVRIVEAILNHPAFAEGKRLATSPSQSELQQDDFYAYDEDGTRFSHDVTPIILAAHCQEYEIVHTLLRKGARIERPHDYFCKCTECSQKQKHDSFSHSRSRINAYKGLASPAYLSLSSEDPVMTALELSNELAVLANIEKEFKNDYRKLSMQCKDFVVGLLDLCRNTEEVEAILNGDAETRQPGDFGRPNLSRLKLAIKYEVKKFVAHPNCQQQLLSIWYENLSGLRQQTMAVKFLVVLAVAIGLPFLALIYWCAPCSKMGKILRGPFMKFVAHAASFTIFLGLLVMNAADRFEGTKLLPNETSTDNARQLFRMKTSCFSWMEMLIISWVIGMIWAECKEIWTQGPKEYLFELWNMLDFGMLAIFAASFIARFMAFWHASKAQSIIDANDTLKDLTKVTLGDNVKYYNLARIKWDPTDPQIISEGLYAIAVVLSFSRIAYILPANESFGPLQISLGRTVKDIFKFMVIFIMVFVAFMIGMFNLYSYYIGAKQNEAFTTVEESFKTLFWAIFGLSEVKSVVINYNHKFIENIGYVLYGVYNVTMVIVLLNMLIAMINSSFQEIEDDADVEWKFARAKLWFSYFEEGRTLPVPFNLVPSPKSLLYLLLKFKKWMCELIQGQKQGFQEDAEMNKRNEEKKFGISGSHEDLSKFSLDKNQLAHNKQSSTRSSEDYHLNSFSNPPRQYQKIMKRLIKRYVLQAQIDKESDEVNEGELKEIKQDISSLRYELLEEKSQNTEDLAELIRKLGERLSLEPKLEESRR
# TRPC4 PAM = TRPC4 (mouse) allosteric potentiation | B-score at 10 µM | HEK293 TRPC4beta/mu-opioid, DAMGO EC20, Fluo-4 Ca2+ flux; active compounds read high | actives 0.42% (n = 310,000);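 active = B-score of calcium response area above 5 SD of library B-scores, with initial fluorescence ratio within 5 SD of library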
# Kir21 inh = Kir2.1 (mouse) channel inhibition; P35561; HEK293-Kir2.1, FluxOR thallium flux fluorescence; active compounds read low; B-score at 10 µM; actives 0.85% (n = 310,000); AID 1672;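 active = fluorescence ratio B-score at or below minus 3 SD of library scores, with starting-brightness B-score within 2 SD, cut at about -4.2 in these data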;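 also: channel flux triggered by added potassium and thallium sulfate stimulus; B-score of peak minus minimum fluorescence over baseline after thallium stimulus; more negative B-score means stronger Kir2.1 block with less thallium influx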
# TRPC6 inh = blocks the mouse TRPC6 cation channel | Q61143 | HEK293-TRPC6, membrane potential dye, ACh-evoked depolarization; active compounds read low | B-score at 10 µM | actives 1.1% (n = 310,000);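 active = B-score under library mean minus 3 SD, initial fluorescence not abnormally high, positive integrated signal ratio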;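 also: B-score derived from integrated fluorescence ratio over the kinetic read; more negative B-score means stronger inhibition of depolarization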
# TRPC4 agonist = activators of mouse TRPC4 channel; B-score at 10 µM; actives 0.49% (n = 310,000); AID 2237; HEK293 TRPC4beta/mu-opioid, Fluo4 calcium fluorescence; active compounds read high; Q9QUQ5;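 active = B-score above 5 SD of library B-scores, and initial fluorescence ratio not above library mean plus 5 SD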;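 also: positive B-score marks a calcium rise read as TRPC4 activation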
#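 Assay system: HEK293 stable line with TRPC4beta plus mu-opioid receptor. Times: dye 45 min RT, read 110 s. Measured by: kinetic Fluo4 calcium fluorescence. Measure: B score of integrated ratio. Controls: assay buffer as low control, maximal DAMGO as high control.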
# Numbers stand for hits; n = inactive. Compounds with a hit are over-represented: about 2.9% of the library has one in this group of screens.
SMILES,TRPC4 block,TRPC6 activator,TRPC4 PAM,Kir21 inh,TRPC6 inh,TRPC4 agonist
CCN1CCN(c2cc3c(nn2)Oc2ccccc2N3C)CC1,n,n,n,n,n,n
Cc1ccc(-c2nnc(N3CCC(C)CC3)c3ccccc23)cc1C,n,n,63,n,n,n
Cn1c2ccccc2c(=O)c2cc(C#CC3(O)CCCCC3)ccc21,n,n,n,n,n,n
Clc1ccc(N2CCN(/N=C/c3cccnc3)CC2)cc1,n,n,n,n,n,n
CON(C)c1nc(OCCNC(=O)OCc2ccc(Cl)cc2Cl)nc(N(C)C)n1,n,n,n,-4.3,n,n
CCOC(=O)CS(=O)(=O)c1nc(-c2ccccc2)cc(C(F)(F)F)n1,n,n,n,-7.1,n,n
CCc1ccc(C(=O)CN2CCSC2=N)cc1,n,n,n,-4.5,n,n
O=C(Cc1ccc(-n2c(=O)c3sccc3n(CC(=O)Nc3ccccc3F)c2=O)cc1)NCc1ccco1,n,n,n,n,n,n
O=C(CCC(=O)NC1CCCCC1)Nc1cccnc1,n,n,n,n,n,n
COc1cc(CNC(C)c2ccccc2)cc(Cl)c1OCC(=O)Nc1ccccc1 (configuration not stated),n,n,n,-9.48,n,n
O=C(CCN1C(=O)c2ccccc2S1(=O)=O)Nc1ccc(F)c(F)c1F,n,n,n,n,n,n
Cn1c(-c2cccc(Br)c2)n[nH]c1=O,n,n,n,n,n,n
O=C(NC1CCCC1)C1CCN(S(=O)(=O)c2ccccc2)CC1,n,n,n,n,n,n
CN(C)CCCOc1cccc(Oc2ccccc2)c1,n,n,12,n,n,n
CC(C)(C)n1nnnc1C(c1ccc2ncccc2c1)N1CCC(O)CC1 (configuration not stated),n,n,n,n,n,n
Cc1ccc(NC(=O)C2CC(=O)N(Cc3ccccc3)C2)nc1 (configuration not stated),n,n,n,n,n,n
COc1ccc(-n2nnnc2SCC(=O)Nc2cccc(O)c2)cc1,n,n,n,n,n,n
O=C(NCCc1ccccn1)C(F)(F)C(F)(F)C(F)(F)C(F)(F)C(F)(F)C(F)(F)C(F)(F)C(F)F,n,n,n,n,n,165
CCOC(=O)N1CCN(S(=O)(=O)c2ccc(C(=O)N(CCCN(C)C)c3nc4ccc(Cl)cc4s3)cc2)CC1,n,n,n,n,n,n
c1ccc(CNc2ncnc3ccccc23)cc1,n,n,n,n,n,n
COc1cc(=O)n2c(-c3ccccc3)csc2n1,-7,n,n,n,n,n
CCCCN1C2=NCCCN2c2cc(C)c(C)cc21,-7,n,n,n,n,n
Nc1cccc(C(=O)OCC(=O)Nc2cccc3c2C(=O)c2ccccc2C3=O)c1,n,n,n,n,n,n
c1ccc(N2CCN(c3nc(-c4ccccn4)nc4ccccc34)CC2)cc1,n,n,n,n,-5.6,n
Cn1c(N2CCC(C(N)=O)CC2)nc2c1c(=O)n(Cc1ccc(Br)cc1)c(=O)n2C,n,n,15,n,n,n
SMILES,TRPC4 block,TRPC6 activator,TRPC4 PAM,Kir21 inh,TRPC6 inh,TRPC4 agonist
COc1cc2cc(C(N)=O)c(N)nc2cc1OC,n,n,13,n,n,n
C=CCc1ccccc1OCC(O)CN1CCOCC1 (configuration not stated),n,n,n,n,n,n
CCCCCCCN1C(Nc2ccccc2)=NC[C@@H]1CC(C)C,n,n,n,-4.9,n,n
CC(CCc1ccccc1)NC(=O)CN1CCN(c2ccc(O)cc2)CC1 (configuration not stated),n,n,n,n,n,n
C=CCSC1=N/C(=C/c2ccsc2)C(=O)N1c1ccccc1,n,n,n,n,n,n
CCOC(=O)c1cnc2c(CC)cccc2c1NCCN1CCOCC1,n,n,n,n,n,n
Cc1ccc(-n2cc(CNCCn3nc(C)cc3C)c(-c3ccc(F)cc3)n2)cc1,n,n,n,n,n,n
COc1ccc(C(=O)Nc2c(N)nc(SCC(=O)c3ccccc3)[nH]c2=O)cc1,n,n,n,n,n,n
CCn1ccnc1CNCc1cn(-c2cc(C)ccc2C)nc1-c1ccccc1,n,n,n,n,n,n
CC(Sc1ccccc1)C(=O)NNC(=O)c1csc(N2CCOCC2)n1 (configuration not stated),n,n,n,n,n,n
Cc1cccc(Cn2c(=O)c3c(nc4n3CCCN4Cc3ccccc3)n(C)c2=O)c1,n,n,20,n,n,n
CCCc1nc2ccccc2c(NC(=O)CN(CC)CC)c1CC,n,n,n,n,n,n
CCc1ccc2nc3nc(C)cc(C)c3c(N)c2c1,-6,n,n,n,n,n
CCN(CC(=O)NCc1ccncc1)S(=O)(=O)c1ccc(OC)cc1,n,n,n,n,n,n
COc1ccc(OC)c(-c2cc(C3CCN(c4cc(Cl)nc(N)n4)CC3)[nH]n2)c1,n,n,12,n,n,n
CC(NC(=O)CCNC(=O)c1ccc(Br)cc1)c1ccc(-n2ccnc2)cc1 (configuration not stated),n,n,n,n,n,n
COc1ccc(-c2cc(-c3nnc(COC(=O)c4ccncc4)o3)c3ccccc3n2)cc1OC,n,n,n,n,n,n
COc1ccccc1C(=O)C1CCCN(Cc2ccc3c(c2)OCCO3)C1 (configuration not stated),n,n,n,n,n,n
CC(=O)c1ccc(N(CC(=O)NCc2ccc3c(c2)OCO3)C(=O)c2csnn2)cc1,n,n,n,n,n,n
CC(C)C(OC(=O)/C=C/c1ccc2c(c1)OCO2)C(=O)NC(N)=O (configuration not stated),n,n,n,n,n,n
CS(=O)(=O)c1nc(-c2cccs2)cc(C(F)(F)F)n1,n,n,n,-6,n,n
C/C=C/Cn1c(SCCCc2ccccc2)nc2c1c(=O)[nH]c(=O)n2C,n,n,86,n,n,n
Cc1ccc2sc(N(CCCN(C)C)C(=O)c3ccc(S(=O)(=O)N4CCc5ccccc5C4)cc3)nc2c1C,n,n,n,n,n,n
CCOC(=O)c1ccc(NC(=S)N2CCC(O)CC2)cc1,n,n,n,n,n,n
Cc1cccc(CSc2nnc(CCNC(=O)OC(C)(C)C)o2)c1,n,n,n,-6.8,n,n
